Laboratory results taken from paper PMC5783483 (Molecular Medicine Reports, 2017).
Marks after values point to notes of the source that are not given here.

Key:
Type in all cases: in vivo, BALB/c/nu nude mice
Settings in all cases: Taxol 5 mg/kg injection twice per week
[1] = tested on: MX-1 xenograft; test: Breast cancer MX-1 xenograft model
How it was run: (§1)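 Six-week-old female BALB/c/nu nude mice (15–16 g) bearing MX-1 or MX-1/T xenografts, housed at 25°C on a 12-h light/dark cycle. Mice were randomized into four groups of five once mean tumor volume reached 100–250 mm3. Read-outs were relative tumor volume T/C and excised tumor weight, as mean ± SD.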

[2] = tested on: MX-1/T xenograft; test: Breast cancer MX-1/T xenograft model
How it was run: as §1

[3] = tested on: MCF-7/T xenograft; test: Breast cancer MCF-7/T xenograft model
How it was run: (§2)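 Six-week-old female BALB/c/nu nude mice (16–22 g) bearing MCF-7 or MCF-7/T xenografts, housed at 25°C on a 12-h light/dark cycle. Mice were randomized into four groups of five at a mean tumor volume of 100–250 mm3. Read-outs were RTV T/C and excised tumor weight, as mean ± SD.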

[4] = tested on: MCF-7 xenograft; test: Breast cancer MCF-7 xenograft model
How it was run: as §2

CC(=O)O[C@H]1C(=O)[C@@]2(C)[C@H]([C@H](OC(=O)c3ccccc3)[C@]3(O)C[C@H](OC(=O)[C@H](O)[C@@H](NC(=O)c4ccccc4)c4ccccc4)C(C)=C1C3(C)C)[C@]1(OC(C)=O)CO[C@@H]1C[C@@H]2O [Taxol]
Body weight Final ([1]; 13 days): 20.8 ± 2.2 g | Relative tumor volume Treated/control ratio ([1]; 13 days): 55.56% | Relative tumor volume x±SD ([1]; 13 days): 12.27±2.33^b | Tumor volume Final ([1]; 13 days): 1,714.4±308.2^a mm3 | Tumor weight Inhibition ([1]; 13 days): 41.56% | Tumor weight x±SD ([1]; 13 days): 0.94±0.20^a g | Body weight Initial ([1]; before treatment): 16.0 ± 0.7 g | Tumor volume Initial ([1]; before treatment): 140.2±13.3 mm3 | Body weight Final ([2]; 13 days): 20.4 ± 0.9 g | Relative tumor volume Treated/control ratio ([2]; 13 days): 95.13% | Relative tumor volume x±SD ([2]; 13 days): 22.71±11.09 | Tumor volume Final ([2]; 13 days): 2,183.1±1,091.0 mm3 | Tumor weight x±SD ([2]; 13 days): 1.58 ± 0.79 g | Body weight Initial ([2]; before treatment): 15.6 ± 0.6 g | Tumor volume Initial ([2]; before treatment): 95.7±17.1 mm3 | Body weight Final ([3]; 33 days): 17.5 ± 2.1 g | Relative tumor volume x±SD ([3]; 33 days): 12.59±3.17 | Tumor volume Final ([3]; 33 days): 1,871.0±981.5 mm3 | Tumor weight x±SD ([3]; 33 days): 1.36 ± 0.48 g | Body weight Initial ([3]; before treatment): 16.8 ± 1.9 g | Tumor volume Initial ([3]; before treatment): 132.5±45.3 mm3 | Body weight Final ([4]; 33 days): 22.8 ± 2.3 g | Relative tumor volume Treated/control ratio ([4]; 33 days): 6.75% | Relative tumor volume x±SD ([4]; 33 days): 0.34±0.22^a | Tumor volume Final ([4]; 33 days): 68.3±32.5^a mm3 | Tumor weight Inhibition ([4]; 33 days): 96.36% | Tumor weight x±SD ([4]; 33 days): 0.04±0.02^a g | Body weight Initial ([4]; before treatment): 21.0 ± 1.6 g | Tumor volume Initial ([4]; before treatment): 227.4±74.6 mm3
